Data set [1] is described as follows: Cytotoxicity against African green monkey Vero cells after 72 hrs by MTT assay. The data set is classed as cell-based. The note with it: chlorocebus sabaeus. The gist of the method: (§1)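 Vero or J-774A.1 cells (1 x 10^5 cells/mL) exposed to 7 concentrations starting from 400 µM for 72 h. MTT (5 mg/mL stock) then added for 2 h at 37°C. Formazan dissolved in DMSO; absorbance read at 544 nm. CC50 estimated per Huber & Koella; mean ± SD of two independent assays in duplicate.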
(In general: Formazan colour is commonly taken as a measure of viable cells.)

For data set [2], the system named is Leishmania donovani. Description: Antileishmanial activity against Leishmania donovani MHOM/IN/80/Dd8 amastigotes infected in mouse J774A.1 cells incubated for 72 hrs by luminometric analysis. The class given is functional, organism-based. The note with it: MHOM/IN/80/Dd8, J774.A1, 72 h. In short, it runs like this:
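Macrophages seeded at 4 x 10^4/mL in RPMI-1640 with 10% FCS for 24 h, then infected with stationary-phase promastigotes (4 x 10^5/mL) for 24 h. Free parasites washed off. Compounds added as 7-point two-fold dilutions from 40 µM; 72 h at 37°C. Read-out was Steady Glo luminescence. IC50 from four-parameter Hill fit; two independent assays in duplicate.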

Data set [3] in a line: (§2) Selectivity index, ratio of CC50 for African green monkey Vero cells to IC50 for Leishmania donovani MHOM/IN/80/Dd8 amastigotes infected in mouse J774A.1 cells. The data set is classed as functional. The gist of the method:
(§3)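 Ratio of Vero-cell MTT CC50 to IC50 against intracellular amastigotes, both measured in this work.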

Data set [4] in a line: Cytotoxicity against mouse J774A.1 cells after 72 hrs by MTT assay. The class given is cell-based, J774.A1. The gist of the method:
as §1

The subject of data set [5] is Leishmania donovani. Description: Potency index, ratio of IC50 for miltefosine to IC50 for test compound against Leishmania donovani MHOM/IN/80/Dd8 amastigotes infected in mouse J774A.1 cells. The class given is functional.
Another data set relates to Vero. The description is as §2. The data set is classed as functional. In short, it runs like this: as §3
The subject of data set [6] is Leishmania donovani. Description: Antileishmanial activity against amastigote stage of Leishmania donovani MHOM/IN/80/Dd8 infected in golden hamster at 40 mg/kg, ip administered for 5 days measured on day 7 of last dose by Geimsa staining method. The data set is classed as functional, organism-based.
Data set [7] relates to Leishmania donovani. Briefly: Antileishmanial activity against amastigote stage of Leishmania donovani MHOM/IN/80/Dd8 infected in golden hamster at 50 mg/kg/day, ip administered for 5 days measured on day 7 of last dose by Geimsa staining method. The data set is classed as functional. The note with it: MHOM/IN/80/Dd8, ip. In short, it runs like this: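 Inbred golden hamsters (40–45 g) infected intracardially with 1x10^7 amastigotes; only animals with +1 infection at 15-day spleen biopsy used. Five to six per group. Aqueous compound given ip at 50 mg/kg/day for 5 days, starting 2 days after biopsy. Splenic biopsy on day 7 after last dose, Giemsa-stained. Percent inhibition by formula relative to initial and untreated-control counts; pooled from at least two experiments.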

Another data set deals with Syrian golden hamster. Briefly: Toxicity in golden hamster infected with amastigote stage of Leishmania donovani MHOM/IN/80/Dd8 assessed as abnormality in behaviour at 50 mg/kg/day, ip administered for 5 days. The conditions noted are these: in vivo, 120 h. The data set is classed as organism-based, Mesocricetus auratus.
Data set [8] concerns Leishmania donovani. Description: Antileishmanial activity against amastigote stage of Leishmania donovani MHOM/IN/80/Dd8 infected in golden hamster at 30 mg/kg, po administered for 5 days measured on day 7 of last dose by Geimsa staining method. The conditions noted are these: MHOM/IN/80/Dd8, po. The class given is functional. The gist of the method: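 Golden hamsters (inbred, either sex, 40–45 g) were infected intracardially with 1x 10^7 L. donovani amastigotes. Spleen biopsy at day 15; animals with +1 infection (5–10 amastigotes/100 spleen cell nuclei) were used, 5–6 per group. Dosing started 2 days after biopsy and ran 5 consecutive days. Day-7 post-treatment splenic amastigotes were counted by Giemsa stain; percent inhibition was computed against initial and untreated-control counts.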

On to `CC(C)(C)NC(=O)C(c1ccc(Cl)cc1)N(CC(=O)NCCCN1CCOCC1)C(=O)c1cc2ccccc2[nH]1` (stereo unspecified), for which the figures for the CC50 at 72 h in data set [1] and in data set [4] were 212 µM and 198 µM, respectively. The compound further registered an IC50 in the data set on Leishmania donovani [2] of 2.1 µM. In addition, in data set [3], the “Ratio CC50/IC50” value is 101. The “Ratio IC50” value with Leishmania donovani [5] is given as 4.

With Sodium stibo-gluconate, in the data set on Vero, the Ratio CC50/IC50 is > 7. Besides, the inhibition in the data set on Leishmania donovani [6] was 86.9%.

As to `COc1ccc(CNC(=O)CN(C(=O)c2cc3ccccc3[nH]2)C(C(=O)NC(C)(C)C)c2ccc(Br)cc2)cc1` (stereo unspecified), the CC50 at 72 h in data set [1] was > 400 µM; in data set [4] it was 135 µM. In the data set with Leishmania donovani [2], this compound came in with a concentration for half-maximal inhibition (IC50) of 1.5 µM. In addition, the “Ratio CC50/IC50” value in [3] was >266.

For `COc1ccc(CNC(=O)CN(C(=O)c2ccc[nH]2)C(C(=O)NC(C)(C)C)c2cc(OC)c(OC)c(OC)c2)cc1` (stereo unspecified), the CC50 at 72 h in [1] is 73 µM; in [4] it was 62.4 µM. Also, in the data set with Leishmania donovani [2], the IC50 was determined as 14.5 µM. Besides, the “Ratio CC50/IC50” value in data set [3] came to 5.

Consider `COc1ccc(CNC(=O)CN(C(=O)c2cc3ccccc3[nH]2)C(C(=O)NC(C)(C)C)c2ccc(OC)cc2)cc1` (stereo unspecified), for which the results for the CC50 at 72 h in data set [1] and in [4] were > 400 µM and 145 µM, respectively. The compound also returned an IC50 in the data set on Leishmania donovani [2] of 0.6 µM. The “Ratio CC50/IC50” value in [3] was >666. For the same compound, in the data set on Leishmania donovani [5], the “Ratio IC50” value was 14. In the data set with Leishmania donovani [7], this compound registered an inhibition in vivo at 50 mg/kg/day of 63.4%. Also, in the data set with Syrian golden hamster, the Activity result is on record as “Non-toxic”.

On to `COc1ccc(C(C(=O)NC(C)(C)C)N(CC(=O)NCc2ccc(Cl)cc2)C(=O)c2cc3ccccc3[nH]2)cc1` (stereo unspecified), for which the figures for the CC50 at 72 h in data set [1] and in [4] were 400 µM and 123 µM, respectively. This compound showed an IC50 in the data set on Leishmania donovani [2] of 7.5 µM. Moreover, the “Ratio CC50/IC50” value in data set [3] is reported as 53.

In the case of `CC(C)(C)NC(=O)C(c1ccc(Cl)cc1)N(CC(=O)NCc1ccc(Cl)cc1)C(=O)c1cc2ccccc2[nH]1` (stereo unspecified), the CC50 at 72 h in data set [1] was > 400 µM; in data set [4] it was 143 µM. Moreover, the IC50 in the data set with Leishmania donovani [2] amounted to 10.9 µM. Further, in data set [3], the “Ratio CC50/IC50” value is >36.

With `COc1ccc(CNC(=O)CN(C(=O)c2cc3ccccc3[nH]2)C(C(=O)NC(C)(C)C)c2cc(OC)c(OC)c(OC)c2)cc1` (stereo unspecified), the CC50 at 72 h turned out to be 70.3 µM in data set [1] and 53.6 µM in data set [4]. In the data set with Leishmania donovani [2], this compound gave an IC50 of 9.2 µM. For the same compound, in data set [3], the “Ratio CC50/IC50” value turned out to be 7.

Consider `CC(C)(C)NC(=O)C(c1ccc(Cl)cc1)N(CC(=O)NCCO)C(=O)c1cc2ccccc2[nH]1` (stereo unspecified), for which the values for the CC50 at 72 h in data set [1] and in [4] were 226 µM and 239 µM, respectively. Besides, the IC50 with Leishmania donovani [2] is > 40 µM. Also, the “Ratio CC50/IC50” value in data set [3] was <5.

For the compound `CC(C)(C)NC(=O)C(c1ccc(Cl)cc1)N(CC(=O)NCc1ccc(Cl)c(Cl)c1)C(=O)c1cc2ccccc2[nH]1` (stereo unspecified), the values for the CC50 at 72 h in data set [1] and in data set [4] were 52.2 µM and 19.2 µM, respectively. Further, it took 7.5 µM to reach half-maximal inhibition in the data set with Leishmania donovani [2] (IC50). In addition, the “Ratio CC50/IC50” value in [3] stood at 7.

Consider `CC(C)(C)NC(=O)C(c1ccc(Cl)cc1)N(CC(=O)NCc1ccccc1)C(=O)c1cc2ccccc2[nH]1` (stereo unspecified), for which the results for the CC50 at 72 h in [1] and in data set [4] were 248 µM and 152 µM, respectively. In addition, in the data set with Leishmania donovani [2], the IC50 was found to be 8.8 µM. In addition, the “Ratio CC50/IC50” value in [3] turned out to be 28.

Consider `CC(C)(C)NC(=O)C(c1ccc(Cl)cc1)N(CC(=O)NCc1ccncc1)C(=O)c1cc2ccccc2[nH]1` (stereo unspecified), for which the CC50 at 72 h in [1] is > 400 µM; in data set [4], 129 µM. The same compound gave an IC50 in the data set on Leishmania donovani [2] of 6.4 µM. Moreover, the “Ratio CC50/IC50” value in data set [3] was >62.

For the compound `COc1cc(C(C(=O)NC(C)(C)C)N(CC(=O)NCc2ccccc2)C(=O)c2cc3ccccc3[nH]2)cc(OC)c1OC` (stereo unspecified), the CC50 at 72 h in data set [1] was 176 µM; in data set [4], 66.8 µM. Also, in the data set with Leishmania donovani [2], the IC50 was > 40 µM. The “Ratio CC50/IC50” value in data set [3] was <4.

Regarding `COc1ccc(C(C(=O)NC(C)(C)C)N(CC(=O)NCc2ccncc2)C(=O)c2cc3ccccc3[nH]2)cc1` (stereo unspecified), the CC50 at 72 h is 109 µM in data set [1] and 47.9 µM in [4]. The compound also yielded a half-inhibitory concentration (IC50) in the data set with Leishmania donovani [2] of 1.4 µM. The “Ratio CC50/IC50” value in data set [3] is recorded as 78.

`CCCCCCCCCCCCCCCCOP(=O)([O-])OCC[N+](C)(C)C` [MILTEFOSINE]: the concentration for half-maximal inhibition (IC50) in the data set with Leishmania donovani [2] is 8.4 µM. Further, the “Ratio CC50/IC50” value in [3] is 6. Further, the 50% cytotoxic concentration (CC50) at 72 h in data set [4] was found to be 14.3 µM. Moreover, the Activity result in the data set with Syrian golden hamster is given as “Non-toxic”. The same compound had an inhibition in vivo at 30 mg/kg with Leishmania donovani [8] of 98.1%.

Consider `COc1cc(C(C(=O)NC(C)(C)C)N(CC(=O)NCc2ccc(Cl)c(Cl)c2)C(=O)c2cc3ccccc3[nH]2)cc(OC)c1OC` (stereo unspecified), for which the CC50 at 72 h in data set [1] worked out at 72.9 µM; in data set [4] it was 61.4 µM. The same compound yielded an IC50 with Leishmania donovani [2] of 6.3 µM. The “Ratio CC50/IC50” value in data set [3] came out at 11.

On to `CC(C)(C)NC(=O)C(c1ccc(Br)cc1)N(CC(=O)NCCCN1CCOCC1)C(=O)c1cc2ccccc2[nH]1` (stereo unspecified), for which the results for the CC50 at 72 h in [1] and in data set [4] were > 400 µM and 147 µM, respectively. In addition, in the data set on Leishmania donovani [2], the IC50 turned out to be 1 µM. For the same compound, the “Ratio CC50/IC50” value in data set [3] is >400. The inhibition in vivo at 50 mg/kg/day with Leishmania donovani [7] was found to be 63.5%. In the data set on Syrian golden hamster, the Activity result is on record as “Non-toxic”.

As to `COc1cccc(CNC(=O)CN(C(=O)c2cc3ccccc3[nH]2)C(C(=O)NC(C)(C)C)c2ccc(Cl)cc2)c1` (stereo unspecified), the CC50 at 72 h in [1] was > 400 µM; in data set [4], 42.5 µM. The midpoint of inhibition with Leishmania donovani [2], the IC50, lay at 1.9 µM. In addition, the “Ratio CC50/IC50” value in data set [3] was >210.

`COc1ccc(CNC(=O)CN(C(=O)c2cc3ccccc3[nH]2)C(C(=O)NC(C)(C)CC(C)(C)C)c2ccc(Cl)cc2)cc1` (stereo unspecified): the CC50 at 72 h is > 400 µM in data set [1] and 51.2 µM in [4]. In the data set on Leishmania donovani [2], this compound yielded an IC50 of 3.1 µM. For the same compound, the “Ratio CC50/IC50” value in data set [3] was >129.

A word on the CC50: it is the concentration that lowers cell viability or growth by half. A word on the IC50: it is the midpoint of a concentration-inhibition curve. What is called inhibition is the percentage by which the read-out fell short of the control. In general, inhibition in vivo refers to the change of the read-out against control, counted positive when it falls.

Source of the values: ChEMBL document CHEMBL3763111, “Identification of a diverse indole-2-carboxamides as a potent antileishmanial chemotypes” (Eur J Med Chem, 2016).
